Source: ChEMBL document CHEMBL3526049 (Drug Metab Dispos, 2012)

Legend:
[1] = AUC (infinity) in wild-type Sprague-Dawley rat at 5 mg/kg, po by LC-MS/MS analysis; type: ADME, organism-based; parameters: time infinity, dose 5 mg/kg, route oral; details: plasma
How it was run: (§1)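 Male Sprague-Dawley rats (knockouts age- and weight-matched to wild type), femoral-artery and vein cannulated, recovered ≥2 days. IV/oral crossover: 1 mg/kg IV bolus on day 0, then after a 3-day washout 5 mg/kg oral gavage in 10 ml/kg 50% Cremophor EL in ethanol. Arterial plasma 0–24 h, protein-precipitated, LC-MS/MS (positive ion, 1–5000 ng/ml). Noncompartmental analysis; n=5–9.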

[2] = Clearance in wild-type Sprague-Dawley rat at 1 mg/kg, iv by LC-MS/MS analysis; details: in vivo
[3] = Drug excretion in bile duct-cannulated MRP2 knockout Sprague-Dawley rat bile at 1 mg/kg, iv up to 24 hrs; type: ADME, organism-based; parameters: dose 1 mg/kg, route intravenous; details: read-out: Drug excretion
How it was run: (§2)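 Male Sprague-Dawley rats with bile-duct and femoral cannulation, housed in metabolism cages. Given an IV bolus of 1 mg/kg in 2 ml/kg 50% Cremophor EL in ethanol. Urine, bile and feces collected in toto 0–24 h, with cage wash at 24 h. Amounts quantified by LC-MS/MS and expressed as % of dose; n=6–12.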

[4] = Clearance in BCRP knockout Sprague-Dawley rat at 1 mg/kg, iv by LC-MS/MS analysis; details: in vivo
[5] = AUC (infinity) in BCRP knockout Sprague-Dawley rat at 1 mg/kg, iv by LC-MS/MS analysis; type: ADME, organism-based; parameters: time infinity, dose 1 mg/kg, route intravenous; details: plasma
[6] = Drug excretion in bile duct-cannulated wild-type Sprague-Dawley rat urine at 1 mg/kg, iv up to 24 hrs; type: ADME, organism-based; parameters: dose 1 mg/kg, route intravenous; details: read-out: Drug excretion; how it was run: as §2
[7] = Half life in BCRP knockout Sprague-Dawley rat at 5 mg/kg, po by LC-MS/MS analysis; type: ADME, organism-based; parameters: dose 5 mg/kg, route oral; details: in vivo; how it was run: as §1
[8] = Volume of distribution at steady state in BCRP knockout Sprague-Dawley rat at 1 mg/kg, iv by LC-MS/MS analysis; type: ADME, organism-based; parameters: dose 1 mg/kg, route intravenous; details: in vivo, read-out: Vdss
How it was run: (§3)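 Male Sprague-Dawley rats (knockout or wild type matched for age and weight), femoral artery and vein cannulated, at least 2 days recovery. Crossover design: IV bolus 1 mg/kg on day 0 (saline with 0.2 M equivalents HCl), oral gavage 10 mg/kg on day 3 (water with 0.2 M equivalents HCl). Arterial plasma sampled to 24 h (Mdr1a oral arm to 4 h). Analysed by LC-MS/MS and noncompartmental analysis.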

[9] = Drug excretion in bile duct-cannulated BCRP knockout Sprague-Dawley rat bile at 1 mg/kg, iv up to 24 hrs; type: ADME, organism-based; parameters: dose 1 mg/kg, route intravenous; details: read-out: Drug excretion; how it was run: as §2
[10] = Tmax in BCRP knockout Sprague-Dawley rat at 5 mg/kg, po by LC-MS/MS analysis; type: ADME, organism-based; parameters: dose 5 mg/kg, route oral; details: in vivo; how it was run: as §1
[11] = Volume of distribution at steady state in MRP2 knockout Sprague-Dawley rat at 1 mg/kg, iv by LC-MS/MS analysis; type: ADME, organism-based; parameters: dose 1 mg/kg, route intravenous; details: in vivo, read-out: Vdss; how it was run: as §3
[12] = Drug excretion in bile duct-cannulated MDR1A knockout Sprague-Dawley rat feces at 1 mg/kg, iv up to 24 hrs; type: ADME, organism-based; parameters: dose 1 mg/kg, route intravenous; details: faeces, read-out: Drug excretion; how it was run: as §2
[13] = Half life in wild-type Sprague-Dawley rat at 5 mg/kg, po by LC-MS/MS analysis; type: ADME, organism-based; parameters: dose 5 mg/kg, route oral; details: in vivo; how it was run: as §1
[14] = Half life in wild-type Sprague-Dawley rat at 1 mg/kg, iv by LC-MS/MS analysis; type: ADME, organism-based; parameters: dose 1 mg/kg, route intravenous; details: in vivo; how it was run: as §3
Kidney = assay: Drug uptake in BCRP knockout Sprague-Dawley rat kidney at 1 mg/kg, iv; type: ADME, organism-based; parameters: dose 1 mg/kg, route intravenous; details: in vivo
[15] = Oral bioavailability in wild-type Sprague-Dawley rat at 5 mg/kg by LC-MS/MS analysis; type: ADME, organism-based; details: in vivo; how it was run: as §1
[16] = Half life in MDR1A knockout Sprague-Dawley rat at 1 mg/kg, iv by LC-MS/MS analysis; type: ADME, organism-based; parameters: dose 1 mg/kg, route intravenous; details: in vivo; how it was run: as §3
[17] = Half life in MRP2 knockout Sprague-Dawley rat at 5 mg/kg, po by LC-MS/MS analysis; type: ADME, organism-based; parameters: dose 5 mg/kg, route oral; details: in vivo; how it was run: as §1
[18] = Volume of distribution at steady state in MDR1A knockout Sprague-Dawley rat at 1 mg/kg, iv by LC-MS/MS analysis; type: ADME, organism-based; parameters: dose 1 mg/kg, route intravenous; details: in vivo, read-out: Vdss; how it was run: as §3
[19] = Clearance in MDR1A knockout Sprague-Dawley rat at 1 mg/kg, iv by LC-MS/MS analysis; details: in vivo
[20] = Oral bioavailability in MRP2 knockout Sprague-Dawley rat at 5 mg/kg by LC-MS/MS analysis; type: ADME, organism-based; details: in vivo; how it was run: as §1
[21] = Drug excretion in bile duct-cannulated MRP2 knockout Sprague-Dawley rat feces at 1 mg/kg, iv up to 24 hrs; type: ADME, organism-based; parameters: dose 1 mg/kg, route intravenous; details: faeces, read-out: Drug excretion; how it was run: as §2
[22] = Drug excretion in bile duct-cannulated MDR1A knockout Sprague-Dawley rat bile at 1 mg/kg, iv up to 24 hrs; type: ADME, organism-based; parameters: dose 1 mg/kg, route intravenous; details: read-out: Drug excretion
How it was run: (§4)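 Male Sprague-Dawley Mdr1a knockout rats with bile duct and femoral cannulas, housed in metabolism cages. […] Urine, bile and feces were collected in total over 0–24 h, and cage wash was taken at 24 h.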

[23] = Drug excretion in bile duct-cannulated BCRP knockout Sprague-Dawley rat feces at 1 mg/kg, iv up to 24 hrs; type: ADME, organism-based; parameters: dose 1 mg/kg, route intravenous; details: faeces, read-out: Drug excretion; how it was run: as §2
[24] = AUC (infinity) in MRP2 knockout Sprague-Dawley rat at 5 mg/kg, po by LC-MS/MS analysis; type: ADME, organism-based; parameters: time infinity, dose 5 mg/kg, route oral; details: plasma; how it was run: as §1
[25] = Drug excretion in bile duct-cannulated MDR1A knockout Sprague-Dawley rat urine at 1 mg/kg, iv up to 24 hrs; type: ADME, organism-based; parameters: dose 1 mg/kg, route intravenous; details: read-out: Drug excretion; how it was run: as §4

AUC(0-inf) [1]: 0.088 µg·h/mL
clearance [2]: 6.7 L/h/kg
dose excreted at 24 h [3]: 0.2%
clearance [4]: 6.1 L/h/kg
AUC(0-inf) [5]: 0.171 µg·h/mL
dose excreted at 24 h [6]: 3.1%
half-life [7]: 5.3 h
Vd [8]: 29.1 L/kg
dose excreted at 24 h [9]: 0.1%
Tmax [10]: 0.9 h
Vd [11]: 28.6 L/kg
dose excreted at 24 h [12]: 0.21%
half-life [13]: 4.4 h
half-life [14]: 7.2 h
Drug uptake (Kidney): Active
bioavailability [15]: 12%
half-life [16]: 12.2 h
half-life [17]: 9.4 h
Vd [18]: 38.1 L/kg
clearance [19]: 4 L/h/kg
bioavailability [20]: 27%
dose excreted at 24 h [21]: 2.8%
dose excreted at 24 h [22]: 0%
dose excreted at 24 h [23]: 1%
AUC(0-inf) [24]: 0.622 µg·h/mL
dose excreted at 24 h [25]: 0.14%
SMILES: CC(=O)O[C@H]1C(=O)[C@@]2(C)[C@H]([C@H](OC(=O)c3ccccc3)[C@]3(O)C[C@H](OC(=O)[C@H](O)[C@@H](NC(=O)c4ccccc4)c4ccccc4)C(C)=C1C3(C)C)[C@]1(OC(C)=O)CO[C@@H]1C[C@@H]2O [PACLITAXEL]
